Experimental data published in the M2OR odorant receptor database.
Substitutions are numbered along the chain they refer to.

How the values were obtained:
Details in all cases: stereoisomer not certain
O10R2 I170L = test system: T1, O10R2 I170L
T1 sequence (whole entry): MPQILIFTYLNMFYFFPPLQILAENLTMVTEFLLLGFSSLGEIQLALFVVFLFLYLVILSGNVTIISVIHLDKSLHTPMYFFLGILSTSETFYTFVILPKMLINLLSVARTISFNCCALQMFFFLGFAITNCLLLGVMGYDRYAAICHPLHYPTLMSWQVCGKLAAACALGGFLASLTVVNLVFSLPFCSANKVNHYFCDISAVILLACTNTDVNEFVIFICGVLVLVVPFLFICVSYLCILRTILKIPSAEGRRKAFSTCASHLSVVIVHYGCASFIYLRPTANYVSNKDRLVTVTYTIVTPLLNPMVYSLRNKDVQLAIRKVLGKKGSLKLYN
How it was run: (§1)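 Whether a receptor–molecule pair is responsive (active) rests on the original authors' judgment that its measured signal was statistically different from baseline. Pairs without that judgment are non-responsive (inactive). Sources used varied assay methods, commonly transient luciferase assays in mammalian cell lines.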

O10T2 I137M = test system: T2, O10T2 I137M
T2 sequence (whole entry): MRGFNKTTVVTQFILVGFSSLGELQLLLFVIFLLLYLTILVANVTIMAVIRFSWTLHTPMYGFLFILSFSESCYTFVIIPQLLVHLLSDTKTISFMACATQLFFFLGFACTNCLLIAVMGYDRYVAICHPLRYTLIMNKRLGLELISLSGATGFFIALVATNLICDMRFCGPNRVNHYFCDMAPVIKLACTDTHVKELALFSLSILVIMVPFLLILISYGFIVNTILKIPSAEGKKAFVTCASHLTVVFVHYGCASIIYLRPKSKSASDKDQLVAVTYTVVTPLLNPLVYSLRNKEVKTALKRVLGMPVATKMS
How it was run: as §1

O10V1 Q123R = test system: T3, O10V1 Q123R
T3 sequence (whole entry): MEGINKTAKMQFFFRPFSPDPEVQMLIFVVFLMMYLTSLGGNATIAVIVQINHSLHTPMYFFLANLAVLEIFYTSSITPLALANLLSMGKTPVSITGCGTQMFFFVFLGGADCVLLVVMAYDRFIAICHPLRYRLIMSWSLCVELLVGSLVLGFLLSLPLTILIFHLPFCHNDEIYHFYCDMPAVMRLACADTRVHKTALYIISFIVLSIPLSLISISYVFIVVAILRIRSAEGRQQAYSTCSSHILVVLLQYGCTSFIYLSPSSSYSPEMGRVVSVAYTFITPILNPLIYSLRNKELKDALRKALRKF
How it was run: as §1

O10X1 N4T R181S = test system: T4, O10X1 N4T R181S
T4 sequence (whole entry): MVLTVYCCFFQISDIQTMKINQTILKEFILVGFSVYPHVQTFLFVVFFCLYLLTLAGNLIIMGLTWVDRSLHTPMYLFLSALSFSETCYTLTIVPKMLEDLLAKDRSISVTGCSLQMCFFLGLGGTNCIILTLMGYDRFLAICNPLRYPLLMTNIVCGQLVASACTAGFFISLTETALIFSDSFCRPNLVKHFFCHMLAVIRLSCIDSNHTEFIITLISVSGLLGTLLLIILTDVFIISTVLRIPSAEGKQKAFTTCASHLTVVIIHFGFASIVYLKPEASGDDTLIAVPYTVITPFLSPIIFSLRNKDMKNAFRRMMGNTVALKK
How it was run: as §1

O11G2 F3I I99N V116I = test system: T5, O11G2 F3I I99N V116I
T5 sequence (whole entry): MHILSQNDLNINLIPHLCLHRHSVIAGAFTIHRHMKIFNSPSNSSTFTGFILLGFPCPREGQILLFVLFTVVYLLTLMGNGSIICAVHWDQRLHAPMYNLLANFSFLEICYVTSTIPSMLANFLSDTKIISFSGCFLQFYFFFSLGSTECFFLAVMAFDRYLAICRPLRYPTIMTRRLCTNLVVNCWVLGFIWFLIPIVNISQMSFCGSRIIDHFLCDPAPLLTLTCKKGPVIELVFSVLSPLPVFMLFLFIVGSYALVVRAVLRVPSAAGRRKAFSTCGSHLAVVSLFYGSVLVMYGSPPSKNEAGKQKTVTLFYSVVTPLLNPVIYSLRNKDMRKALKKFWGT
How it was run: as §1

O11H1 M240V = test system: T6, O11H1 M240V
T6 sequence (whole entry): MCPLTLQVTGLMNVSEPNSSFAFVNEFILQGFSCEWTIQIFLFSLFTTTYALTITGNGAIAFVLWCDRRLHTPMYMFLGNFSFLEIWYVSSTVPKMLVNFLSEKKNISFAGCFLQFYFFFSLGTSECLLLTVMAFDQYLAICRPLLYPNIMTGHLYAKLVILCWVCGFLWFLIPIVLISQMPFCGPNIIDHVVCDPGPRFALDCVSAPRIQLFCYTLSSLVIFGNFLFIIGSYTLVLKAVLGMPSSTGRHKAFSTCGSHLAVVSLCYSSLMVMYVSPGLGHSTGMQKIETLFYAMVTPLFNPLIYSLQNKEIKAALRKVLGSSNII
How it was run: as §1

O11H6 I107T = test system: T7, O11H6 I107T
T7 sequence (whole entry): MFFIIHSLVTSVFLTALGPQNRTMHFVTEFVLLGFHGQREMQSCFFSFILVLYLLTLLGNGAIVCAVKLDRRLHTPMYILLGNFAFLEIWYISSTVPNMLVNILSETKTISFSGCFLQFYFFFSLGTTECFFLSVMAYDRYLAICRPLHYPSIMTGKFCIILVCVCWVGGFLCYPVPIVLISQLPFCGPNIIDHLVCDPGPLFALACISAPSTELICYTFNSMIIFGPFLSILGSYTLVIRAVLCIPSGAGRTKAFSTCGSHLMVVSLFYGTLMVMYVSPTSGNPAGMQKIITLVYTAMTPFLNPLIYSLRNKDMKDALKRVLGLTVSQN
How it was run: as §1

O11HC C156Y V240M = test system: T8, O11HC C156Y V240M
T8 sequence (whole entry): T6 sequence (whole entry) with S33T, R68W, V240M
How it was run: as §1

O12D2 S104F = test system: T9, O12D2 S104F
T9 sequence (whole entry): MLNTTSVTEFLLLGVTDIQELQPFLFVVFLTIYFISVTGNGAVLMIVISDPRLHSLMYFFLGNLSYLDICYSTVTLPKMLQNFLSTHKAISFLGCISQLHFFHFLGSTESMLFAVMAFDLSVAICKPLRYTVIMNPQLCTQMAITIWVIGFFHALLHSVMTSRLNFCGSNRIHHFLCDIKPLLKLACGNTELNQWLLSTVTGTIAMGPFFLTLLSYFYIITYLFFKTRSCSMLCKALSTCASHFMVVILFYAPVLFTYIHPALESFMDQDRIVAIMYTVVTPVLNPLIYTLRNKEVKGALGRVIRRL
How it was run: as §1

O13C2 H6Q = test system: T10, O13C2 H6Q
T10 sequence (whole entry): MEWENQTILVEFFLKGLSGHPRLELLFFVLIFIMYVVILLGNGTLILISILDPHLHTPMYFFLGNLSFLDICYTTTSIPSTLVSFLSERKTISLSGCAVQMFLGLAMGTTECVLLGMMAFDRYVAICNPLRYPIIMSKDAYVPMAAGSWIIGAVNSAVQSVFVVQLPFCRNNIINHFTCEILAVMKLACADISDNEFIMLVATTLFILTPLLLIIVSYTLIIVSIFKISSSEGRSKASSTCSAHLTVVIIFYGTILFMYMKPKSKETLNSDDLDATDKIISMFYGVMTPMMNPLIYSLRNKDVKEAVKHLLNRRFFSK
How it was run: as §1

O13C8 A19D = test system: T11, O13C8 A19D
T11 sequence (whole entry): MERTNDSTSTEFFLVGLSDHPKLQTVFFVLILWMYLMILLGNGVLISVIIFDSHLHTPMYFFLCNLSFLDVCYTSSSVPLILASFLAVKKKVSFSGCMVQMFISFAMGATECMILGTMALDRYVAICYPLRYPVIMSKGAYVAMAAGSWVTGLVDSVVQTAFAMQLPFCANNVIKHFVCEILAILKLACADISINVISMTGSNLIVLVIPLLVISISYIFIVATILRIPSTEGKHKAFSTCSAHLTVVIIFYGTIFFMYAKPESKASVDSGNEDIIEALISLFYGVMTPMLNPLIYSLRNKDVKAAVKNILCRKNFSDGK
How it was run: as §1

O13C9 H17L V19G L23H = test system: T12, O13C9 H17L V19G L23H
T12 sequence (whole entry): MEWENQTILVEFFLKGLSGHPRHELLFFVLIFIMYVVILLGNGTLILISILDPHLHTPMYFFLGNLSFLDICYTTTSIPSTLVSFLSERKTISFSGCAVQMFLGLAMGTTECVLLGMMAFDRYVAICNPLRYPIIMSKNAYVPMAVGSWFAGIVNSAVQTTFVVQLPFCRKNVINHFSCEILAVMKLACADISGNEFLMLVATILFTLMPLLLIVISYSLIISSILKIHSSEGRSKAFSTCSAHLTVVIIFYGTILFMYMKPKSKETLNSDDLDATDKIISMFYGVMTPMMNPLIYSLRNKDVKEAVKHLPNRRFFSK
How it was run: as §1

O13C9 Q6H = test system: T13, O13C9 Q6H
T13 sequence (whole entry): T12 sequence (whole entry) with Q6H, L17H, G19V, H23L
How it was run: as §1

O13F1 F18S T254M = test system: T14, O13F1 F18S T254M
T14 sequence (whole entry): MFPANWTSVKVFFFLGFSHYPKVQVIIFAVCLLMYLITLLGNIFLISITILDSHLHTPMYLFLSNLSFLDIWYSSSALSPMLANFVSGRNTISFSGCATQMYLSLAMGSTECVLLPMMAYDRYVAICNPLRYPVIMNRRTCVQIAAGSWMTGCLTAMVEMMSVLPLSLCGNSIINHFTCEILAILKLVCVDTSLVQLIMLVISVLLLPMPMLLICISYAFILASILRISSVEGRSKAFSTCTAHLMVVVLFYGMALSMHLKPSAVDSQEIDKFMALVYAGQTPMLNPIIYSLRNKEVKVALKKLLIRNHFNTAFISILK
How it was run: as §1

O13F1 F18S = test system: T15, O13F1 F18S
T15 sequence (whole entry): T14 sequence (whole entry) with M254T
How it was run: as §1

O13G1 K46I M146L = test system: T16, O13G1 K46I M146L
T16 sequence (whole entry): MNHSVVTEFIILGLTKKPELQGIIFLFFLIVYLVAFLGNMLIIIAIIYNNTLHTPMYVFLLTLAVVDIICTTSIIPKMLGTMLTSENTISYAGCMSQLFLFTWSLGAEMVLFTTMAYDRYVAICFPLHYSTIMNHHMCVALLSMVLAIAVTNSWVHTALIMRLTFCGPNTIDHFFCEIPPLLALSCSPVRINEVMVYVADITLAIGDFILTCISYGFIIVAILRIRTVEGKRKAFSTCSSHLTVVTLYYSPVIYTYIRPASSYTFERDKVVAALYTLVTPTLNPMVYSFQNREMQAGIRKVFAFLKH
How it was run: as §1

O13G1 = test system: T17, O13G1
T17 sequence (whole entry): T16 sequence (whole entry) with I46K, I132V, L146M
How it was run: as §1

O13H1 Y266S = test system: T18, O13H1 Y266S
T18 sequence (whole entry): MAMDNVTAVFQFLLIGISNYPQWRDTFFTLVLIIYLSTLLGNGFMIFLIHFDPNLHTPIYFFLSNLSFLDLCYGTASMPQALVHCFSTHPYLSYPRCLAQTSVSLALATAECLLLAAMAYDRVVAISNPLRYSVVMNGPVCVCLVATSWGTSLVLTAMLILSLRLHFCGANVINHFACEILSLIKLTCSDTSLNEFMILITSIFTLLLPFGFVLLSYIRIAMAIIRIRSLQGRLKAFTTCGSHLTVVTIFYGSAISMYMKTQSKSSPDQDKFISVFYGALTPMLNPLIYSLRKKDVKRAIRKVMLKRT
How it was run: as §1

O13J1 = test system: T19, O13J1
T19 sequence (whole entry): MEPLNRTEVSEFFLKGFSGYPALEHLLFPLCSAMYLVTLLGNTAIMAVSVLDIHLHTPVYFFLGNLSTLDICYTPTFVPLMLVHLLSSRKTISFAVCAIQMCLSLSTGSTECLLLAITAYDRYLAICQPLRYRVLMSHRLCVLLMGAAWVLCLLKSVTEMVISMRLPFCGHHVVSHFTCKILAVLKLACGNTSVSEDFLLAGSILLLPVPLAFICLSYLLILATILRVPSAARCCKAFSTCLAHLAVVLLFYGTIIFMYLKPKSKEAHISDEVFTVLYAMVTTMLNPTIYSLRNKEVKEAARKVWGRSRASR
How it was run: as §1

O1440 = test system: T20, O1440
T20 sequence (whole entry): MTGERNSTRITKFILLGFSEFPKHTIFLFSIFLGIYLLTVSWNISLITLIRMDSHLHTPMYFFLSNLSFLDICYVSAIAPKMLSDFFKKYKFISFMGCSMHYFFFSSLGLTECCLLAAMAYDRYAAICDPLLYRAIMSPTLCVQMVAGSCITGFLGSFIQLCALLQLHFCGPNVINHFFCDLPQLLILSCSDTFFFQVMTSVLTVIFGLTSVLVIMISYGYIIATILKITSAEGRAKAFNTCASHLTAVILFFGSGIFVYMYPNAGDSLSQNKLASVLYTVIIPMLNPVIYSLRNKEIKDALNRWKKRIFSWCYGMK
How it was run: as §1

Measured: odorant receptor agonist call;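 further: active if original authors judged signal statistically different from baseline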

CC1=NC(C)C(C)S1 (centres undefined)
not listed: O1440
inactive: all other assays above

O=C1CCCCCCC=CCCCCCCC1
active: O1440

CC1=C(O)C(=O)OC1C (centres undefined)
not listed: O1440
inactive: all other assays above

C1CCCCCCCCCCCCCC1
inactive: O1440

O=C1CCCCCCCCC1
inactive: O1440

CCC1OC(=O)C(O)=C1C (centres undefined)
not listed: O1440
inactive: all other assays above

Cc1cnc(C)c(C)n1
not listed: O1440
inactive: all other assays above
